# How the values were obtained:
# α-amylase [1] = test: Fluorescence spectroscopy; format: binding
# Summary of the method: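 Commercial α-amylase (10 U/mL) mixed with each theaflavin monomer (10–200 μg/mL) at each temperature. Fluorescence spectra recorded at 278 nm over a 290–450 nm scan. Ksv derived from the Stern–Volmer relation (τ0 10−8 s). Ka and n derived from a log((F0−F)/F) vs log[Q] plot. ΔH and ΔS derived from a van't Hoff fit. Results given as mean ± SD.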
# α-amylase [2] = test: Inhibitory kinetic assay; format: biochemical; conditions: Lineweaver-Burk double reciprocal plots, 0.5-2.0% starch
# Summary of the method: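 Commercial α-amylase (0.35 mL, 10 U/mL) preincubated alone or with theaflavin monomer for 5 min at 37 °C. Soluble starch (0.5, 1.0, 1.5, 2.0%) added and incubated 15 min at 37 °C. Reducing sugar measured with DNS reagent (100 °C, 5 min), A540. Initial velocities fitted to Michaelis–Menten for Km and Vmax. Inhibition type assigned from Lineweaver–Burk double-reciprocal plots. Results given as mean ± SD.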
# α-amylase [3] = test: α-amylase activity test; format: biochemical; conditions: α-amylase 10 U/mL, 1% soluble starch, 37 °C
compound,measurement,setting,value
"O=c1c(O)cc([C@H]2Oc3cc(O)cc(O)c3C[C@H]2O)cc2c([C@H]3Oc4cc(O)cc(O)c4C[C@H]3O)cc(O)c(O)c12 [TF1, theaflavin]",Ka (binding constant),α-amylase [1]; 298 K,4.4955 L/g
same,Ksv (quenching constant),α-amylase [1]; 298 K,4.7890 L/g
same,Ka (binding constant),α-amylase [1]; 303 K,5.1038 L/g
same,Ksv (quenching constant),α-amylase [1]; 303 K,4.6468 L/g
same,Ka (binding constant),α-amylase [1]; 310 K,5.6151 L/g
same,Ksv (quenching constant),α-amylase [1]; 310 K,4.2950 L/g
same,inhibition type against α-amylase,α-amylase [2],mixed
same,"IC50, inhibitory activity on α-amylase",α-amylase [3],71.43 µg/mL
